Results as given in ChEMBL document CHEMBL1135931, “Rational design, synthesis, and biological activity of novel conformationally restricted vitamin D analogues, (22R)- and (22S)-22-ethyl-1,25-dihydroxy-23,24-didehydro-24a,24b-dihomo-20-epivitamin D(3)” (2002).

Key:
C3H 10T1/2 = experiment: Cells were harvested and were assayed for luciferase and -galactosidase activities (Transcriptional activity); format: functional, Mus musculus
Outline: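 10T1/2 cells in DMEM with 10% charcoal-stripped FBS, 37 °C, 5% CO2; calcium-phosphate transfection 12 h with SPP×3-TK-LUC reporter, pCMX-β-GAL internal control, pUC18 carrier. Ligand 10^-11 to 10^-7 M for 48 h; luciferase normalized to β-galactosidase, duplicate points. Relative activity taken at ED50, as percent of 1,25-(OH)2D3.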

HL-60 = experiment: Differentiation activity of human promyelocytic leukemia cells (HL-60) determined by an NBT reduction assay method; format: functional
Rattus norvegicus = experiment: Calcemic activity (in vivo bone calcium mobilization) was measured by the rise in serum calcium in vitamin D and Ca deficient rats by colorimetric assay; format: functional; design: concentration or dose not given beside the values
Outline: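 Weanling male rats on vitamin D-deficient low-calcium diet (0.03% Ca, 0.6% P) for 3 weeks; single intravenous dose of 1 μg analogue in ethanol (50 μL) or vehicle alone. Serum calcium read colorimetrically (o-cresolphthalein complexone) at 0, 6, 12, 24 and 48 h post-dose; activity expressed as percent of 1,25-(OH)2D3.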

[1] = target: T1, Vitamin D3 receptor (Bos taurus) (UniProt Q28037); experiment: Relative affinity for bovine thymus Vitamin D3 receptor (VDR)
T1 sequence (whole entry): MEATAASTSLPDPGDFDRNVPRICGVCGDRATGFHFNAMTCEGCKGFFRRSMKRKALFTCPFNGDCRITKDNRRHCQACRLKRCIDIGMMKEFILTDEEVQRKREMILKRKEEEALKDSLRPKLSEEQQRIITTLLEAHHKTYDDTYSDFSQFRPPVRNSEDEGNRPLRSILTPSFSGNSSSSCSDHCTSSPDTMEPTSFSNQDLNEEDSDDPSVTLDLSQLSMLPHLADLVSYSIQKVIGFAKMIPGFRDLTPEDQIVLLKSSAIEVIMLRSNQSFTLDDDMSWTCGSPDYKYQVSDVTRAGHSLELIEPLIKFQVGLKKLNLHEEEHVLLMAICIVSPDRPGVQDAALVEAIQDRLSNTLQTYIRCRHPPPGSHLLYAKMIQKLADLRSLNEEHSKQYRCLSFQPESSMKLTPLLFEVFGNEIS
Outline: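 Bovine thymus VDR in 0.05 M phosphate pH 7.4, 0.3 M KCl, 5 mM DTT; incubated with 0.1 nM [3H]-1,25-(OH)2D3 plus graded analogue, 19 h at 4 °C. Dextran-coated charcoal separation 20 min at 4 °C, centrifuge 1000g 10 min, supernatant counted; duplicate. Relative affinity at 50% displacement, as percent of 1,25-(OH)2D3.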

Row | SMILES | Activity (C3H 10T1/2) | Activity (HL-60) | Activity (Rattus norvegicus) | Activity [1]
1 | C=C1/C(=C\C=C2/CCC[C@]3(C)[C@@H]([C@H](C)CCCC(C)(C)O)CC[C@@H]23)C[C@@H](O)C[C@@H]1O [CALCITRIOL] | 100% | 100% | 100% | 100%
2 | C=C1/C(=C\C=C2/CCC[C@]3(C)[C@@H]([C@@H](C)[C@@H](/C=C/CCC(C)(C)O)CC)CC[C@@H]23)C[C@@H](O)C[C@@H]1O | 2500% | 9800% | 140% | 14%
3 | C=C1/C(=C\C=C2/CCC[C@]3(C)[C@@H]([C@@H](C)[C@H](/C=C/CCC(C)(C)O)CC)CC[C@@H]23)C[C@@H](O)C[C@@H]1O | 33% | 77% | 38% | 0.2%
4 | C=C1/C(=C\C=C2/CCC[C@]3(C)[C@@H]([C@@H](C)[C@@H](C)CCC(C)(C)O)CC[C@@H]23)C[C@@H](O)C[C@@H]1O | 3% | 8% | 5% | 0.4%
5 | C=C1/C(=C\C=C2/CCC[C@]3(C)[C@@H]([C@@H](C)[C@H](C)CCC(C)(C)O)CC[C@@H]23)C[C@@H](O)C[C@@H]1O | 10000% | 12000% | 220% | 1100%
